Assay results: ChEMBL document CHEMBL1255392, “Pharmacokinetics of acyclovir and its metabolites in cerebrospinal fluid and systemic circulation after administration of high-dose valacyclovir in subjects with normal and impaired renal function” (Antimicrob Agents Chemother, 2010)

Assays:
[1] = tested on: Homo sapiens; assay: Cmax in human CSF with chronic kidney disease assessed as CMMG level at 1500 mg, po every 12 hrs measured after fifth dose by LC/MS; type: ADME, organism-based, Cerebrospinal fluid; parameters: dose 1500 mg, route oral; details: in vivo
Summary of the method: (§1)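 Three CKD adults (CrCl ~15–30 ml/min) fasted around the final dose. Lumbar intrathecal catheter CSF and EDTA venous blood were taken predose and at 0.5–8 h plus 12 h, then stored at −70°C. Metabolites in serum/CSF were measured by SPE with isotope-labelled internal standards, reversed-phase HPLC and positive-ion MRM MS.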

[2] = tested on: Homo sapiens; assay: Cmax in human systemic circulation with normal renal function assessed as CMMG level at 2000 mg, po every 6 hrs measured after fifth dose by LC/MS; type: ADME, organism-based; parameters: dose 2000 mg, route oral; details: in vivo
Summary of the method: (§2)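 Six volunteers with normal renal function fasted from 8 h before to 2 h after the fifth dose. Intrathecal-catheter CSF and venous blood were sampled at 0–8 h and stored at −70°C. Noncompartmental Cmax, tmax and AUCτ (0–6 h) were derived; Cavg = AUCτ/τ.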

[3] = tested on: Homo sapiens; assay: Ratio of Cmax in human CSF to Cmax in human plasma with normal renal function assessed as CMMG level at 2000 mg, po every 6 hrs measured after fifth dose by LC/MS; type: ADME, organism-based
Summary of the method: (§3)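 For each normal-renal-function subject, the metabolite CSF Cmax was divided by the serum Cmax from samples taken 0–8 h after the fifth dose. Both were measured by LC/MS with isotope-labelled internal standards, and the ratio is given as mean ± SD.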

[4] = tested on: Homo sapiens; assay: Tmax in human CSF with normal renal function assessed as CMMG level at 2000 mg, po every 6 hrs measured after fifth dose by LC/MS; type: ADME, organism-based, Cerebrospinal fluid; details: in vivo; summary of the method: as §2
[5] = tested on: Homo sapiens; assay: Tmax in human systemic circulation with chronic kidney disease assessed as CMMG level at 1500 mg, po every 12 hrs measured after fifth dose by LC/MS; type: ADME, organism-based; details: in vivo; summary of the method: as §1
[6] = tested on: Homo sapiens; assay: Cmax in human systemic circulation with chronic kidney disease assessed as CMMG level at 1500 mg, po every 12 hrs measured after fifth dose by LC/MS; type: ADME, organism-based; parameters: dose 1500 mg, route oral; details: in vivo; summary of the method: as §1
[7] = tested on: Homo sapiens; assay: Ratio of Cmax in human CSF to Cmax in human plasma with chronic kidney disease assessed as CMMG level at 1500 mg, po every 12 hrs measured after fifth dose by LC/MS; type: ADME, organism-based
[8] = tested on: Homo sapiens; assay: Drug level in human CSF with normal renal function assessed as CMMG level at 2000 mg, po every 6 hrs measured after fifth dose by LC/MS; type: ADME, organism-based; details: in vivo, read-out: Drug uptake; summary of the method: as §2
[9] = tested on: Homo sapiens; assay: Drug level in human CSF with chronic kidney disease assessed as CMMG level at 1500 mg, po every 12 hrs measured after fifth dose by LC/MS; type: ADME, organism-based; details: in vivo, read-out: Drug uptake; summary of the method: as §1
[10] = tested on: Homo sapiens; assay: AUC (0 to 12 hrs) in human systemic circulation with chronic kidney disease assessed as CMMG level at 1500 mg, po every 12 hrs measured after fifth dose by LC/MS; type: ADME, organism-based; parameters: dose 1500 mg, time < 12 hr, route oral; details: in vivo; summary of the method: as §1
[11] = tested on: Homo sapiens; assay: Tmax in human CSF with chronic kidney disease assessed as CMMG level at 1500 mg, po every 12 hrs measured after fifth dose by LC/MS; type: ADME, organism-based, Cerebrospinal fluid; details: in vivo; summary of the method: as §1
[12] = tested on: Homo sapiens; assay: AUC (0 to 12 hrs) in human CSF with chronic kidney disease assessed as CMMG level at 1500 mg, po every 12 hrs measured after fifth dose by LC/MS; type: ADME, organism-based; parameters: time < 12 hr, dose 1500 mg, route oral; details: in vivo; summary of the method: as §1
[13] = tested on: Homo sapiens; assay: AUC (0 to 6 hrs) in human systemic circulation with normal renal function assessed as CMMG level at 2000 mg, po every 6 hrs measured after fifth dose by LC/MS; type: ADME, organism-based, Plasma; parameters: dose 2000 mg, time < 6 hr, route oral; details: in vivo; summary of the method: as §2
[14] = tested on: Homo sapiens; assay: AUC (0 to 6 hrs) in human CSF with normal renal function assessed as CMMG level at 2000 mg, po every 6 hrs measured after fifth dose by LC/MS; type: ADME, organism-based; parameters: time < 6 hr, dose 2000 mg, route oral; details: in vivo; summary of the method: as §2
[15] = tested on: Homo sapiens; assay: Drug level in human plasma with chronic kidney disease assessed as CMMG level at 1500 mg, po every 12 hrs measured after fifth dose by LC/MS; type: ADME, organism-based; details: in vivo, read-out: Drug uptake; summary of the method: as §1
[16] = tested on: Homo sapiens; assay: Tmax in human systemic circulation with normal renal function assessed as CMMG level at 2000 mg, po every 6 hrs measured after fifth dose by LC/MS; type: ADME, organism-based; details: in vivo; summary of the method: as §2
[17] = tested on: Homo sapiens; assay: Cmax in human CSF with normal renal function assessed as CMMG level at 2000 mg, po every 6 hrs measured after fifth dose by LC/MS; type: ADME, organism-based, Cerebrospinal fluid; parameters: dose 2000 mg, route oral; details: in vivo; summary of the method: as §2
[18] = tested on: Homo sapiens; assay: Drug level in human plasma with normal renal function assessed as CMMG level at 2000 mg, po every 6 hrs measured after fifth dose by LC/MS; type: ADME, organism-based; details: in vivo, read-out: Drug uptake; summary of the method: as §2
[19] = tested on: Homo sapiens; assay: Cmax in human CSF with chronic kidney disease assessed as 8-OH-ACV level at 1500 mg, po every 12 hrs measured after fifth dose by LC/MS; type: ADME, organism-based, Cerebrospinal fluid; parameters: dose 1500 mg, route oral; details: in vivo; summary of the method: as §1
[20] = tested on: Homo sapiens; assay: Drug level in human CSF with chronic kidney disease assessed as 8-OH acyclovir level at 1500 mg, po every 12 hrs measured after fifth dose by LC/MS; type: ADME, organism-based; details: in vivo, read-out: Drug uptake; summary of the method: as §1
[21] = tested on: Homo sapiens; assay: Drug level in human plasma with normal renal function assessed as 8-OH acyclovir level at 2000 mg, po every 6 hrs measured after fifth dose by LC/MS; type: ADME, organism-based; details: in vivo, read-out: Drug uptake; summary of the method: as §2
[22] = tested on: Homo sapiens; assay: Ratio of Cmax in human CSF to Cmax in human plasma with chronic kidney disease assessed as 8-OH-ACV level at 1500 mg, po every 12 hrs measured after fifth dose by LC/MS; type: ADME, organism-based
[23] = tested on: Homo sapiens; assay: Tmax in human CSF with chronic kidney disease assessed as 8-OH-ACV level at 1500 mg, po every 12 hrs measured after fifth dose by LC/MS; type: ADME, organism-based, Cerebrospinal fluid; details: in vivo; summary of the method: as §1
[24] = tested on: Homo sapiens; assay: AUC (0 to 12 hrs) in human CSF with chronic kidney disease assessed as 8-OH-ACV level at 1500 mg, po every 12 hrs measured after fifth dose by LC/MS; type: ADME, organism-based; parameters: dose 1500 mg, time < 12 hr, route oral; details: in vivo; summary of the method: as §1
[25] = tested on: Homo sapiens; assay: Cmax in human systemic circulation with chronic kidney disease assessed as 8-OH-ACV level at 1500 mg, po every 12 hrs measured after fifth dose by LC/MS; type: ADME, organism-based; parameters: dose 1500 mg, route oral; details: in vivo; summary of the method: as §1
[26] = tested on: Homo sapiens; assay: Tmax in human systemic circulation with normal renal function assessed as 8-OH-ACV level at 2000 mg, po every 6 hrs measured after fifth dose by LC/MS; type: ADME, organism-based; details: in vivo; summary of the method: as §2
[27] = tested on: Homo sapiens; assay: Ratio of Cmax in human CSF to Cmax in human plasma with normal renal function assessed as 8-OH-ACV level at 2000 mg, po every 6 hrs measured after fifth dose by LC/MS; type: ADME, organism-based; summary of the method: as §3
[28] = tested on: Homo sapiens; assay: AUC (0 to 6 hrs) in human systemic circulation with normal renal function assessed as 8-OH-ACV level at 2000 mg, po every 6 hrs measured after fifth dose by LC/MS; type: ADME, organism-based, Plasma; parameters: dose 2000 mg, time < 6 hr, route oral; details: in vivo; summary of the method: as §2
[29] = tested on: Homo sapiens; assay: AUC (0 to 6 hrs) in human CSF with normal renal function assessed as 8-OH-ACV level at 2000 mg, po every 6 hrs measured after fifth dose by LC/MS; type: ADME, organism-based; parameters: dose 2000 mg, time < 6 hr, route oral; details: in vivo; summary of the method: as §2
[30] = tested on: Homo sapiens; assay: Cmax in human systemic circulation with normal renal function assessed as 8-OH-ACV level at 2000 mg, po every 6 hrs measured after fifth dose by LC/MS; type: ADME, organism-based; parameters: dose 2000 mg, route oral; details: in vivo; summary of the method: as §2
[31] = tested on: Homo sapiens; assay: Cmax in human CSF with normal renal function assessed as 8-OH-ACV level at 2000 mg, po every 6 hrs measured after fifth dose by LC/MS; type: ADME, organism-based, Cerebrospinal fluid; parameters: dose 2000 mg, route oral; details: in vivo; summary of the method: as §2
[32] = tested on: Homo sapiens; assay: AUC (0 to 12 hrs) in human systemic circulation with chronic kidney disease assessed as 8-OH-ACV level at 1500 mg, po every 12 hrs measured after fifth dose by LC/MS; type: ADME, organism-based; parameters: dose 1500 mg, time < 12 hr, route oral; details: in vivo; summary of the method: as §1
[33] = tested on: Homo sapiens; assay: Drug level in human plasma with chronic kidney disease assessed as 8-OH acyclovir level at 1500 mg, po every 12 hrs measured after fifth dose by LC/MS; type: ADME, organism-based; details: in vivo, read-out: Drug uptake; summary of the method: as §1
[34] = tested on: Homo sapiens; assay: Drug level in human CSF with normal renal function assessed as 8-OH acyclovir level at 2000 mg, po every 6 hrs measured after fifth dose by LC/MS; type: ADME, organism-based; details: in vivo, read-out: Drug uptake; summary of the method: as §2
[35] = tested on: Homo sapiens; assay: Tmax in human systemic circulation with chronic kidney disease assessed as 8-OH-ACV level at 1500 mg, po every 12 hrs measured after fifth dose by LC/MS; type: ADME, organism-based; details: in vivo; summary of the method: as §1
[36] = tested on: Homo sapiens; assay: Tmax in human CSF with normal renal function assessed as 8-OH-ACV level at 2000 mg, po every 6 hrs measured after fifth dose by LC/MS; type: ADME, organism-based, Cerebrospinal fluid; details: in vivo; summary of the method: as §2

Nc1nc2c(ncn2COCC(=O)O)c(=O)[nH]1
Cmax [1]: 0.37 µM | Cmax [2]: 4.1 µM | Ratio [3]: 0.025 | Tmax [4]: 1.8 h | Tmax [5]: 4.3 h | Cmax [6]: 15 µM | Ratio [7]: 0.025 | concentration [8]: 0.07 µM | concentration [9]: 0.31 µM | AUC [10]: 148 µM·h | Tmax [11]: 6.7 h | AUC [12]: 3.8 µM·h | AUC [13]: 17 µM·h | AUC [14]: 0.42 µM·h | concentration [15]: 12 µM | Tmax [16]: 3.3 h | Cmax [17]: 0.095 µM | concentration [18]: 2.9 µM

Nc1nc2c(nc(O)n2COCCO)c(=O)[nH]1
Cmax [19]: 0.29 µM | concentration [20]: 0.26 µM | concentration [21]: 0.24 µM | Ratio [22]: 0.19 | Tmax [23]: 7 h | AUC [24]: 3.1 µM·h | Cmax [25]: 1.6 µM | Tmax [26]: 3.5 h | Ratio [27]: 0.2 | AUC [28]: 1.4 µM·h | AUC [29]: 0.34 µM·h | Cmax [30]: 0.32 µM | Cmax [31]: 0.062 µM | AUC [32]: 17 µM·h | concentration [33]: 1.4 µM | concentration [34]: 0.06 µM | Tmax [35]: 4 h | Tmax [36]: 2.4 h
